Converted amounts (≈) assume the structure as drawn.
How the values were obtained:
Format in all cases: functional
[1] = tested on: Mycobacteroides abscessus; assay: Antimicrobial activity against Mycobacterium abscessus isolate MC879-2 at day 7 preincubated with 0.1 ug/ml erythromycin for 3 days by broth microdilution method
[2] = tested on: Mycobacteroides abscessus; assay: Antimicrobial activity against Mycobacterium abscessus isolate MC879-2 at day 9 preincubated with 0.1 ug/ml erythromycin for 3 days by broth microdilution method
[3] = tested on: Mycobacteroides abscessus; assay: Antimicrobial activity against Mycobacterium abscessus isolate MC1448 at day 14 preincubated with 0.1 ug/ml for 3 days by broth microdilution method
In short: (§1)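 Clarithromycin MIC by CLSI-conforming broth microdilution. Before testing, cultures were preincubated for 3 days, either in medium alone or in clarithromycin or erythromycin (tested range 0.01–1 μg/ml). Preincubation ran for at least two generations, judged by turbidity increase. Plates were read on day 3 and on extended incubation at days 5 to 14.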

[4] = tested on: Mycolicibacterium smegmatis; assay: Antimicrobial activity against Mycobacterium smegmatis transformed with erm allele Mycobacterium abscessus isolate MC879 by broth microdilution method
[5] = tested on: Mycolicibacterium smegmatis; assay: Antimicrobial activity against Mycobacterium smegmatis transformed with erm allele Mycobacterium abscessus isolate MC879 preincubated with 2 ug/ml erythromycin for 20 to 24 hrs by broth microdilution method
[6] = tested on: Mycobacteroides abscessus; assay: Antimicrobial activity against Mycobacterium abscessus isolate MC719 at day 3 by broth microdilution method; settings: isolate MC719, 72 h
In short: (§2)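 Clarithromycin MIC by broth microdilution following CLSI guidelines. Before testing, organisms were preincubated for 3 days in medium alone or in clarithromycin or erythromycin (0.01–1 μg/ml), long enough for at least two generations judged by turbidity increase. MICs were read on day 3 and again on extended incubation out to day 14.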

[7] = tested on: Mycobacteroides abscessus; assay: Antimicrobial activity against Mycobacterium abscessus isolate MC720 at day 5 by broth microdilution method; settings: isolate MC720, 120 h; in short: as §2
[8] = tested on: Mycobacteroides abscessus; assay: Antimicrobial activity against Mycobacterium abscessus isolate MC724 at day 9 by broth microdilution method; settings: isolate MC724, 216 h
In short: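 Clarithromycin MIC by broth microdilution following CLSI guidelines. Organisms were preincubated […], for 3 days before the assay. This allowed at least two generations, judged by the rise in turbidity. The MIC was read at the stated day, with incubation extended from day 3 to as long as 14 days.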

[9] = tested on: Mycobacteroides abscessus; assay: Antimicrobial activity against Mycobacterium abscessus isolate MC720 at day 3 preincubated with 0.1 ug/ml erythromycin for 3 days by broth microdilution method; in short: as §2
[10] = tested on: Mycobacteroides abscessus; assay: Antimicrobial activity against Mycobacterium abscessus isolate MC1082 at day 5 by broth microdilution method; settings: isolate MC1082, 120 h; in short: as §1
[11] = tested on: Mycobacteroides abscessus; assay: Antimicrobial activity against Mycobacterium abscessus isolate MAB30 at day 7 by broth microdilution method; settings: isolate MAB30, 168 h; in short: as §1
[12] = tested on: Mycobacteroides abscessus; assay: Antimicrobial activity against Mycobacterium abscessus isolate MC1028 at day 7 by broth microdilution method; settings: isolate MC1028, 168 h; in short: as §1
[13] = tested on: Mycobacteroides abscessus; assay: Antimicrobial activity against Mycobacterium abscessus isolate MC1028 at day 9 by broth microdilution method; settings: isolate MC1028, 216 h; in short: as §1
[14] = tested on: Mycobacteroides abscessus; assay: Antimicrobial activity against Mycobacterium abscessus isolate MAB30 at day 3 preincubated with 0.1 ug/ml erythromycin for 3 days by broth microdilution method; in short: as §1
[15] = tested on: Mycobacteroides abscessus; assay: Antimicrobial activity against Mycobacterium abscessus isolate MC1028 at day 3 preincubated with 0.1 ug/ml erythromycin for 3 days by broth microdilution method; in short: as §1
[16] = tested on: Mycobacteroides abscessus; assay: Antimicrobial activity against Mycobacterium abscessus isolate MC1082 at day 5 preincubated with 0.1 ug/ml erythromycin for 3 days by broth microdilution method; in short: as §1
[17] = tested on: Mycobacteroides abscessus; assay: Antimicrobial activity against Mycobacterium abscessus isolate MC1028 at day 7 preincubated with 0.1 ug/ml erythromycin for 3 days by broth microdilution method; in short: as §1
[18] = tested on: Mycobacteroides abscessus; assay: Antimicrobial activity against Mycobacterium abscessus isolate MC724 at day 5 preincubated with 0.1 ug/ml erythromycin for 3 days by broth microdilution method
In short: (§3)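 Clinical M. abscessus isolates were preincubated for 3 days, either in medium alone or in clarithromycin or erythromycin at 0.01 to 1 μg/ml, allowing at least two generations of growth judged by turbidity. The clarithromycin MIC was then determined by CLSI-conforming broth microdilution, with plates read on day 3 and on extended incubation (days 5 to 14).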

[19] = tested on: Mycobacteroides abscessus; assay: Antimicrobial activity against Mycobacterium abscessus isolate MC720 at day 7 preincubated with 0.1 ug/ml erythromycin for 3 days by broth microdilution method; in short: as §2
[20] = tested on: Mycobacteroides abscessus; assay: Antimicrobial activity against Mycobacterium abscessus isolate MAB30 at day 3 preincubated with 0.1 ug/ml for 3 days by broth microdilution method; in short: as §1
[21] = tested on: Mycobacteroides abscessus; assay: Antimicrobial activity against Mycobacterium abscessus isolate MC1028 at day 5 preincubated with 0.1 ug/ml for 3 days by broth microdilution method; in short: as §1
[22] = tested on: Mycobacteroides abscessus; assay: Antimicrobial activity against Mycobacterium abscessus isolate MC1028 at day 7 preincubated with 0.1 ug/ml for 3 days by broth microdilution method; in short: as §1
[23] = tested on: Mycobacteroides abscessus; assay: Antimicrobial activity against Mycobacterium abscessus isolate MC1082 at day 7 preincubated with 0.1 ug/ml for 3 days by broth microdilution method; in short: as §1
[24] = tested on: Mycobacteroides abscessus; assay: Antimicrobial activity against Mycobacterium abscessus isolate MAB30 at day 9 preincubated with 0.1 ug/ml for 3 days by broth microdilution method; in short: as §1
[25] = tested on: Mycobacteroides abscessus; assay: Antimicrobial activity against Mycobacterium abscessus isolate MC879-2 at day 5 by broth microdilution method; settings: isolate MC879-2, 120 h
[26] = tested on: Mycobacteroides abscessus; assay: Antimicrobial activity against Mycobacterium abscessus isolate MC1448 at day 7 by broth microdilution method; settings: isolate MC1448, 168 h; in short: as §2
[27] = tested on: Mycobacteroides abscessus; assay: Antimicrobial activity against Mycobacterium abscessus isolate MC720 at day 14 preincubated with 0.1 ug/ml erythromycin for 3 days by broth microdilution method; in short: as §2
[28] = tested on: Mycobacteroides abscessus; assay: Antimicrobial activity against Mycobacterium abscessus isolate MC724 at day 3 preincubated with 0.1 ug/ml for 3 days by broth microdilution method
In short: (§4)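 To test inducible resistance, cultures were preincubated for 3 days in clarithromycin or erythromycin, within 0.01–1 μg/ml. The period was set so cultures passed at least two generations, judged by turbidity increase. Clarithromycin MIC was then determined by CLSI-conforming broth microdilution and read on the stated day, from day 3 up to 14.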

[29] = tested on: Mycobacteroides abscessus; assay: Antimicrobial activity against Mycobacterium abscessus isolate MC879 at day 5 preincubated with 0.1 ug/ml for 3 days by broth microdilution method; in short: as §4
[30] = tested on: Mycobacteroides abscessus; assay: Antimicrobial activity against Mycobacterium abscessus isolate MC720 at day 5 preincubated with 0.1 ug/ml for 3 days by broth microdilution method; in short: as §3
[31] = tested on: Mycobacteroides abscessus; assay: Antimicrobial activity against Mycobacterium abscessus isolate MC958 at day 7 preincubated with 0.1 ug/ml for 3 days by broth microdilution method
[32] = tested on: Mycobacteroides abscessus; assay: Antimicrobial activity against Mycobacterium abscessus isolate MC720 at day 7 preincubated with 0.1 ug/ml for 3 days by broth microdilution method; in short: as §2
[33] = tested on: Mycobacteroides abscessus; assay: Antimicrobial activity against Mycobacterium abscessus isolate MC879 at day 9 preincubated with 0.1 ug/ml for 3 days by broth microdilution method; in short: as §4
[34] = tested on: Mycobacteroides abscessus; assay: Antimicrobial activity against Mycobacterium abscessus isolate MC719 at day 9 preincubated with 0.1 ug/ml for 3 days by broth microdilution method; in short: as §2
[35] = tested on: Mycobacteroides abscessus; assay: Antimicrobial activity against Mycobacterium abscessus isolate MC719 at day 5 preincubated with 0.1 ug/ml erythromycin for 3 days by broth microdilution method; in short: as §3

SMILES: CC[C@H]1OC(=O)[C@H](C)[C@@H](O[C@H]2C[C@@](C)(OC)[C@@H](O)[C@H](C)O2)[C@H](C)[C@@H](O[C@@H]2O[C@H](C)C[C@H](N(C)C)[C@H]2O)[C@](C)(OC)C[C@@H](C)C(=O)[C@H](C)[C@@H](O)[C@]1(C)O [CLARITHROMYCIN]
- MIC [1]: > 32 µg/mL
- MIC [2]: > 32 µg/mL
- MIC [3]: > 32 µg/mL
- MIC [4]: 2 µg/mL (≈ 2.67 µM)
- MIC [5]: 16 µg/mL
- MIC [6]: ≤ 0.5 µg/mL
- MIC [7]: 1 µg/mL (≈ 1.34 µM)
- MIC [8]: > 32 µg/mL
- MIC [9]: ≤ 0.5 µg/mL
- MIC [10]: ≤ 0.5 µg/mL
- MIC [11]: ≤ 0.5 µg/mL
- MIC [12]: ≤ 0.5 µg/mL
- MIC [13]: ≤ 0.5 µg/mL
- MIC [14]: ≤ 0.5 µg/mL
- MIC [15]: ≤ 0.5 µg/mL
- MIC [16]: ≤ 0.5 µg/mL
- MIC [17]: ≤ 0.5 µg/mL
- MIC [18]: 4 µg/mL
- MIC [19]: > 32 µg/mL
- MIC [20]: ≤ 0.5 µg/mL
- MIC [21]: ≤ 0.5 µg/mL
- MIC [22]: ≤ 0.5 µg/mL
- MIC [23]: ≤ 0.5 µg/mL
- MIC [24]: ≤ 0.5 µg/mL
- MIC [25]: > 32 µg/mL
- MIC [26]: > 32 µg/mL
- MIC [27]: > 32 µg/mL
- MIC [28]: ≤ 0.5 µg/mL
- MIC [29]: 4 µg/mL (≈ 5.35 µM)
- MIC [30]: 4 µg/mL (≈ 5.35 µM)
- MIC [31]: > 32 µg/mL
- MIC [32]: > 32 µg/mL
- MIC [33]: > 32 µg/mL
- MIC [34]: > 32 µg/mL
- MIC [35]: 4 µg/mL
